Assay outcomes: PubChem, several laboratories
The list is not random: actives were taken first. Their share in the collection is about 7.6%.
HEK293 NFkB inh = inhibitors of PMA/ionomycin-induced NF-kB reporter, primary screen, antigen receptor NF-kB inhibitor project, cell-based, HEK-293 luciferase reporter, luminescence | HEK-293 NF-kB luciferase reporter | inhibition, % at 3 µM | 62,000 compounds, 0.21% hits;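 active = inhibition above the mean of all tested compounds plus 3 SD, cut at about 40% in these data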
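Material: HEK-293 cells with stable firefly luciferase reporter driven by four HIV NF-kB elements / Also added: PMA plus ionomycin mix as NF-kB-activating stimulus / Compound dosing: 3 µM once, 0.30% DMSO / Times: 1 h pretreatment, 16 h stimulation, 37 °C / Signal: luminescence / Evaluation: per-plate % inhibition versus controls / Benchmarks: DMSO and 10 µM reference inhibitor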
DAT uptake mod = changed hDAT dopamine uptake under cocaine IC80, either direction, primary screen, cocaine antagonist project, cell-based, LLC-PK1 hDAT, [14C]-dopamine uptake, MLSMR | Sodium-dependent dopamine transporter (Homo sapiens), Q01959 | LLC-PK1 hDAT cells, [14C]-dopamine uptake with cocaine IC80; actives deviate in either direction | B-score at 10 µM | 110,000 compounds, 1.3% hits | AID 449768, 2010;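 active = Z score or B-score, a plate-position-corrected score, falls beyond the plate's 99.7% confidence bounds, in either direction; inactive = both scores lie inside the 99.7% bounds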
M1 antag = antagonists of rat M1 muscarinic receptor | 64,000 compounds, 3.4% hits | Muscarinic acetylcholine receptor M1 (Rattus norvegicus), P08482 | CHO-M1 cells, Fluo-4 calcium, ACh EC80 antagonist mode; stronger effect = lower value | AID 628, 2007 | B-score at 10 µM;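 active = calcium fluorescence response, raw or row-and-column corrected B-score, differing from the plate sample mean either way at a set confidence level, mostly lower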
Target sequence (P08482 whole entry, looked up): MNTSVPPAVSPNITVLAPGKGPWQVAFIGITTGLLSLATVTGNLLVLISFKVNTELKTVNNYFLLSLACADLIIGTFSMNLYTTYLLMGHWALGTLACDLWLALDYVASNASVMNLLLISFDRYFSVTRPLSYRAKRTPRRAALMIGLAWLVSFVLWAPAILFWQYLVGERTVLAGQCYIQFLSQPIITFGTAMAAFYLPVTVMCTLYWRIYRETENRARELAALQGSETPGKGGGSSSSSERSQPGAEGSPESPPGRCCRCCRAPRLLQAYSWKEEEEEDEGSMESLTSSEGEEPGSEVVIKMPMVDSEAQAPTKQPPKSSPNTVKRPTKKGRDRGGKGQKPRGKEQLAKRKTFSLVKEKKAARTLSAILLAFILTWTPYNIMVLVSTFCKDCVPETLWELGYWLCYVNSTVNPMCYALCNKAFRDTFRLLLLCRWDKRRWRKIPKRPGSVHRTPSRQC
Jurkat viability = cytotoxicity toward Jurkat T cells, primary screen, cytotoxicity control, cell-based, Jurkat E6.1, 60K MLSMR library | inhibition, % at 4 µM | AID 463, 2006 | 56,000 compounds, 1.2% hits | Jurkat E6.1 viability, ATP luminescence, 48 h;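 active = inhibition above the mean inhibition of all tested compounds plus 3 SD, cut at about 28% in these data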
M1 agonist = M1 muscarinic receptor agonists, primary screen, CHO-M1 cells, Fluo-4 calcium, agonist mode | AID 626, 2007 | 64,000 compounds, 3% hits | B-score at 10 µM | Fluo-4 calcium fluorescence; stronger effect = higher value | Muscarinic acetylcholine receptor M1;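 active = fluorescence rise, raw or as B-score row- and column-corrected plate score, outside the 99.7% band of its plate's samples, either direction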
D1 mod = D1 CRE-luciferase signal change, two-sided – cell-based, HEK293 D1, dopamine EC30, D1 allosteric modulator project, primary screen; D(1A) dopamine receptor (Homo sapiens), P21728; dopamine EC30 potentiation; actives deviate in either direction; B-score at 10 µM; 58,000 compounds, 5.9% hits; AID 641, 2007;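 active = luminescence count or its row- and column-corrected plate score outside the 99.7% band of the plate's sample wells, on either side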
Each line names hits and unclear results; the compound was inactive in the other large screens; ! = a repeat was not active.

C=COC(=O)CSc1nc(-c2cccs2)ccc1C#N	M1 antag 2.87 (no result: HEK293 NFkB inh, Jurkat viability)
COc1ccc(NC(=O)C2C(=O)NC3(C)CC2c2ccccc2O3)cc1 (stereo not drawn)	none
CN(C)c1ccc(C=C2C(=O)OC(C)(C(C)(C)C)OC2=O)cc1 (stereo not drawn)	none (no result: HEK293 NFkB inh, M1 antag, Jurkat viability, M1 agonist, D1 mod)
CC(=O)Nc1ccc(S(=O)(=O)n2cnc3cc(C)c(C)cc32)cc1	Jurkat viability 28 (no result: DAT uptake mod)
CCc1nnc(NC(=O)c2ccc(S(=O)(=O)N(CC(C)C)CC(C)C)cc2)o1	Jurkat viability 94
COc1ccc(C(=O)/C=C/Nc2cccc(O)c2)cc1	none (no result: HEK293 NFkB inh, M1 antag, Jurkat viability, M1 agonist, D1 mod)
CCOC(=O)c1[nH]c(C)c(C(=O)Nc2ccccc2F)c1C	Jurkat viability 89 (no result: DAT uptake mod)
CCOc1c(C)cc(-c2ncccc2O)cc1C	DAT uptake mod -7.9!
CC(=O)Oc1c(S(=O)(=O)c2ccc(C)cc2)c(C)nn1C(C)(C)C	M1 antag 2.3
CC(=O)c1sc(NC(=O)c2ccccc2F)nc1C	D1 mod -5.1
CCOC(=O)c1c(-c2ccco2)csc1N	DAT uptake mod 2.1
COC(=O)C1CCN(c2nc3ccccc3nc2C(C#N)C(=O)NCCc2ccccc2)CC1 (stereo not drawn)	M1 agonist 25 (no result: HEK293 NFkB inh, Jurkat viability, D1 mod)
CCOC(=O)C1CCN(c2c(NC3CCCc4ccccc43)c(=O)c2=O)CC1 (stereo not drawn)	none
CCCCn1c(CCC(=O)O)nc2c1c(=O)[nH]c(=O)n2CCC	none (no result: HEK293 NFkB inh, M1 antag, Jurkat viability, M1 agonist, D1 mod)
CCN(CC)S(=O)(=O)c1cc(C(=O)Nc2ccncc2)ccc1Cl	Jurkat viability 48
CC(C)C1N=C2c3ccccc3N=C(SCc3cc(=O)n4cc(Cl)ccc4n3)N2C1=O (stereo not drawn)	DAT uptake mod -7.1
COc1ccc(C(=O)N2CCN(c3ccc(C)cc3C)CC2)cc1OC	none
CCC(C)(C)n1nnnc1C(c1ccncc1)N1CCC(C)CC1 (stereo not drawn)	none (no result: HEK293 NFkB inh, M1 antag, Jurkat viability, M1 agonist, D1 mod)
O=C(c1ccc2c(c1)N(Cc1ccccc1)C(=O)c1ccccc1S2)N1CCCC1	DAT uptake mod 3.3 (no result: HEK293 NFkB inh, M1 antag, Jurkat viability, M1 agonist, D1 mod)
C=CCN1C(=O)C(Cc2ccc(OC)cc2)S/C1=N\N=C\c1cccs1 (stereo not drawn)	DAT uptake mod 2.96 (no result: HEK293 NFkB inh, M1 antag, Jurkat viability, M1 agonist, D1 mod)
O=C(O)CSc1nnc(C2COc3ccccc3O2)n1-c1ccccc1 (stereo not drawn)	none
Cc1cc(C)c2c(N)c(C(=O)Nc3nccs3)sc2n1	D1 mod -6.6
N#Cc1cc2sc3nnc(-c4ccncc4)n3c2cc1C#N	none
O=S1(=O)CCOC[C@H](Cc2ccccc2)N1Cc1ccccc1	none (no result: HEK293 NFkB inh, M1 antag, Jurkat viability, M1 agonist, D1 mod)
CS(=O)(=O)N1CCc2cc(-c3csc(NC(=O)Cc4cccs4)n3)ccc21	Jurkat viability 70
N#CCSc1nc2cc(C(=O)N3CCCC3)ccc2c(=O)n1Cc1ccccc1	none (no result: D1 mod)
CCOC(=O)N1CCC(NC(=O)c2cc(C(=O)NC3CCCC3)ccc2CO)CC1	none
CCCn1c(SCC(N)=O)nnc1-c1ccco1	D1 mod -3.19 (no result: Jurkat viability)
N/C(Cc1ccc([N+](=O)[O-])cc1)=N\OC(=O)c1ccc2ccccc2c1	none (no result: HEK293 NFkB inh, M1 antag, Jurkat viability, M1 agonist, D1 mod)
COC(=O)c1ccc(-n2cncn2)c(F)c1	none (no result: HEK293 NFkB inh, M1 antag, Jurkat viability, M1 agonist, D1 mod)
Cc1ccc(C2C(C#N)=C(N)Oc3n[nH]c(-c4ccccc4)c32)o1 (stereo not drawn)	none (no result: HEK293 NFkB inh, M1 antag, Jurkat viability, M1 agonist, D1 mod)
CCN(Cc1ccccc1)S(=O)(=O)c1ccc(C(=O)Nc2nnc(C3CC3)o2)cc1	Jurkat viability 101
O=C(CSCc1ccccc1Cl)NN=C1CCCCCC1	none (no result: HEK293 NFkB inh, M1 antag, Jurkat viability, M1 agonist, D1 mod)
O=C(CCCc1c[nH]c2ccccc12)N1CCN(c2ccc(N3CCOCC3)nn2)CC1	DAT uptake mod 2.5
NC(=O)c1ccccc1N/C=C/C(=O)c1ccccc1	D1 mod -2.5
C=CCc1cccc2cc(C(=O)O)c(=O)oc12	none (no result: HEK293 NFkB inh, M1 antag, Jurkat viability, M1 agonist, D1 mod)
CC1CN(c2nc3ccccc3nc2C(C#N)C(=O)NCc2ccc3c(c2)OCO3)CC(C)O1 (stereo not drawn)	M1 agonist 9.8
CCCCSc1nc2c(c(=O)[nH]c(=O)n2C)n1CCc1ccccc1	none (no result: D1 mod)
O=C(NCCCN1CCN(c2ccc(F)cc2)CC1)c1cccc(N2CCCC2=O)c1	D1 mod -6.09
CCCN(CCC)CCNC(=O)C1CCCN(S(=O)(=O)c2ccc3c(c2)oc(=O)n3C)C1 (stereo not drawn)	D1 mod -3.1
O=S(=O)(NC1CCCCC1NCc1ccco1)c1ccc(Cl)cc1 (stereo not drawn)	D1 mod -2.3
CN1C(=O)C(CC(=O)N2CCN(C(c3ccccc3)c3ccccc3)CC2)N(C)C1=O (stereo not drawn)	none
CCCn1c(NC(=O)c2cccc(S(=O)(=O)N3CCCC3)c2)nc2ccccc21	Jurkat viability 44 (no result: D1 mod)
COc1ccc(NC(=O)CN2CCN(CC(=O)Nc3ccccc3F)CC2)cc1OC	none
O=C(/C=C/c1ccccc1)N1CCN(c2ccc([N+](=O)[O-])c(N3CCOCC3)c2)CC1	none (no result: HEK293 NFkB inh, M1 antag, Jurkat viability, M1 agonist, D1 mod)
CCOc1ccc(-c2nnc(-c3cccs3)o2)cc1OCC	D1 mod 5
COc1ccccc1NC(=O)c1oc2ccccc2c1NC(=O)c1cc(OC)c(OC)c(OC)c1	D1 mod 14 (no result: DAT uptake mod)
COc1ccccc1NC(=O)N(Cc1ccco1)Cc1cc2ccc(C)c(C)c2[nH]c1=O	DAT uptake mod 2.6, Jurkat viability 80
CCOC(=O)N1CCC(NC(=O)CSCc2nc(-c3sccc3C)oc2C)CC1	DAT uptake mod 2.8
COc1ccc(NC(=O)CCCCn2c(=O)[nH]c3ccccc3c2=O)cc1	DAT uptake mod -7.7
CC1=C(C)CS(=O)N(S(=O)(=O)c2ccc(Cl)cc2)C1 (stereo not drawn)	Jurkat viability 69
O=C(CSc1nnc(CN2CCOCC2)n1-c1ccccc1)N1CCc2ccccc21	none
Cc1ccc(SC(C)C(=O)N2CCCC2)cc1 (stereo not drawn)	none
CC(=O)c1c(N2CCCC2)[nH]c(-c2ccccc2)nc1=S	none (no result: HEK293 NFkB inh, M1 antag, Jurkat viability, M1 agonist, D1 mod)
CC(C)OC(=O)CSc1nnc(-c2ccco2)n1N	D1 mod -3.12 (no result: DAT uptake mod)
CCOC(=O)/C(C#N)=C1/C=C(C)NC(c2ccccc2O)=N1	M1 antag -7.07, M1 agonist 15.6
CCOc1ccc2nc(NC(=O)CS(=O)(=O)c3ccc(C)cc3)sc2c1	none (no result: HEK293 NFkB inh, M1 antag, Jurkat viability, M1 agonist, D1 mod)
CC1CCN(CC(=O)Nc2ccccc2C#N)CC1	none
COc1ccc(C2C(C(=O)O)CCC(=O)N2c2ccc(OC)cc2)cc1 (stereo not drawn)	none (no result: HEK293 NFkB inh, M1 antag, Jurkat viability, M1 agonist, D1 mod)
COc1cc(C(=O)OCC(=O)Nc2c(F)c(F)c(F)c(F)c2F)cc(OC)c1OC	DAT uptake mod 3.75
